The conditions of data set [1]: cited from earlier work.
Data set [2] is described as follows: Safety and tolerability assessment in the Phase 1 renal impairment trial. The data set is classed as in vivo, human. Summed up: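 Subjects admitted the day before a single 10 mg SC abdominal dose, kept on site for the first 3 days, then seen as outpatients daily to Day 8, with follow-up on Day 11. Ongoing monitoring covered AE recording (MedDRA preferred terms), vital signs, 12-lead ECGs, clinical laboratory tests, physical examinations and injection-site reactions.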

For data set [3] the following is noted: SC; slow release of M1 and M2 from the SC depot; cited from earlier work.
For data set [4] the following is noted: SBS patients; dose reduction by 50% recommended; cited from earlier work.

Where two headings read alike, the source gives them in different places.

On to “native GLP-2: 33-amino acid intestinal growth factor secreted in response to nutrient intake”, for which the half-life (usually the time in which the quantity being followed falls by half) in data set [1] (native GLP-2, in vivo) was 5 to 7 min.

With Glepaglutide, in data set [2] (16 subjects, single SC dose glepaglutide 10 mg), the “serious AEs, deaths, or AEs leading to trial withdrawal” value is “no serious AEs, deaths, or AEs leading to trial withdrawal”. Besides, the “total number of AEs (all non-serious and mild)” value in data set [2] (reported in 3 of 16 subjects, single SC dose 10 mg) turned out to be 6. In addition, the “overall safety and tolerability” value in data set [2] (single SC dose 10 mg, normal renal function and severe renal impairment or ESRD) was “safe and well tolerated”. Moreover, the effective half-life in data set [3] was 88.3 h.

On to teduglutide, for which the half-life result in data set [1] (teduglutide) is given as “approximately 2 h”. Also, the “AUC0–∞ and Cmax in moderate or severe renal impairment/ESRD” value in data set [4] was “elevated”.

The values are drawn from publication PMC10085944 (Clinical Pharmacokinetics, 2023).
